Source: PubChem
M5 ag: human M5 muscarinic receptor agonists, primary screen, CHO-K1 cells, Fluo-8 calcium fluorescence; Muscarinic acetylcholine receptor M5 (Homo sapiens), P08912; CHO-K1 hM5 cells; 0% DMSO wells, 100% maximal acetylcholine response; activation, % at 3 µM; actives 0.19% (n = 360,000); AID 624037, 2012;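 active = activation above the run's mean over test compounds plus 3 SD, cut at about 23% in these data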;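 also: signal is peak over basal fluorescence ratio across the kinetic read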
Target sequence (P08912 whole entry, looked up): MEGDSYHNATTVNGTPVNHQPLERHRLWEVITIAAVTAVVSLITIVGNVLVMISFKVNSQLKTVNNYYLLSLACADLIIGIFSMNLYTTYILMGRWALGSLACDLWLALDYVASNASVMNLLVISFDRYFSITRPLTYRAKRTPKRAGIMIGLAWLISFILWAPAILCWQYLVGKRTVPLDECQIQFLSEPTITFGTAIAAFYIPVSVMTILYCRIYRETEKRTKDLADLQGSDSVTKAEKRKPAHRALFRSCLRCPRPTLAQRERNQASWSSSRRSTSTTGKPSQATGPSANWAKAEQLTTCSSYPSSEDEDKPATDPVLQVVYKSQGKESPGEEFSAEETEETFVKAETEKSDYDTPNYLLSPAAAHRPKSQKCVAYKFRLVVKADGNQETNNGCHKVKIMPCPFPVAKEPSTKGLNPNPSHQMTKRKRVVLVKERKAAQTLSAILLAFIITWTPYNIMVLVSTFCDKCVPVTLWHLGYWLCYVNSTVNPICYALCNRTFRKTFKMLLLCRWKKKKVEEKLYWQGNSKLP
CHRM5 PAM: human M5 muscarinic receptor positive allosteric modulators, primary screen, CHO-K1 cells, Fluo-8 calcium fluorescence. actives 0.3% (n = 360,000). activation, % at 3 µM. Muscarinic acetylcholine receptor M5 (Homo sapiens), P08912. AID 624038, 2012. CHO-K1 hM5, ACh EC20 PAM; 0% = ACh EC20, 100% = ACh EC100;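 active = activation above the run cutoff, the mean activation of all test compounds plus 3 SD, cut at about 18% in these data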
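Assay system: CHO-K1 hM5 cells. Also added: acetylcholine at EC20 concentration, added after compound. Dosing: 3 µM, single dose. Times: compound preincubation 140 s before EC20 acetylcholine addition. Signal: Fluo-8 calcium fluorescence. Measure: % activation relative to EC20 and EC100 ACh responses. Repeats: singlicate, one well per test compound.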
CHRM4 agonist: human M4 muscarinic receptor agonists, primary screen, CHO-K1 cells, Fluo-8 calcium fluorescence | Muscarinic acetylcholine receptor M4 (Homo sapiens), P08173 | CHO-K1 hM4/Gqi5; vehicle 0%, full acetylcholine response 100% | activation, % at 3 µM | actives 0.14% (n = 360,000);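 active = activation above the run mean over all test wells plus 3 SD, cut at about 32% in these data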;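 also: peak over basal fluorescence ratio per well then scaled between controls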
M4 antag: human M4 muscarinic receptor antagonists, primary screen, CHO cells, Fluo-8 calcium fluorescence; Muscarinic acetylcholine receptor M4 (Homo sapiens), P08173; actives 0.73% (n = 360,000); CHO-hM4 cells, ACh EC80; inhibition, % at 3 µM;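 active = inhibition above its plate's cutoff, the mean inhibition of sample wells plus 3 SD, cut at about 27% in these data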
M4 PAM: human M4 muscarinic receptor positive allosteric modulators, primary screen, CHO-K1 cells, Fluo-8 calcium fluorescence. CHO-K1 hM4/Gqi5, ACh EC20; 0% = ACh EC20, 100% = maximal ACh. activation, % at 3 µM. actives 0.4% (n = 360,000);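 active = activation above its plate's cutoff, the mean activation of sample wells plus 3 SD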
CHRM5 antagonist: human M5 muscarinic receptor antagonists, primary screen, CHO cells, Fluo-8 calcium fluorescence; actives 0.59% (n = 360,000); CHO-hM5 cells, ACh EC80; Muscarinic acetylcholine receptor M5 (Homo sapiens), P08912; inhibition, % at 3 µM;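 active = inhibition above a per-plate cutoff, the mean of that plate's test compounds plus 3 SD, cut at about 27% in these data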
Each line names hits and unclear results; the compound was inactive in the other large screens. Only some compounds are listed: those with a hit (about 1.9% of all), similar ones and a draw of the others.

O=C(/C=C/c1ccc2c(c1)OCO2)N1CCN(c2n[nH]c(=O)[nH]c2=O)CC1	none
O=C(NC(Cc1c[nH]c2ccccc12)C(=O)N/N=C/c1ccc(Cl)cc1)c1cccs1 (stereo unspecified)	CHRM5 antagonist 27
CCN(CC)C(=O)C1=C(C)N(CCC2=CCCCC2)C(=O)C(CC(=O)NC2CCCC2)C1 (stereo unspecified)	none
CN1CCN(S(=O)(=O)c2ccc(N3CCN(S(=O)(=O)/C=C/c4ccccc4)CC3)nc2)CC1	M4 antag 30
CC1=NOC(=O)/C1=C\c1ccc(-c2ccc(Cl)c(C(=O)O)c2)o1	none
C=CCN(c1ccc(OC)cc1)S(=O)(=O)c1ccc(Cl)c(C(=O)OCC(=O)NC2CC2)c1	none
O=[N+]([O-])c1ccc(COP(=O)(O)OCc2ccc([N+](=O)[O-])cc2)cc1	none
N#Cc1ccc(CN2CCN(CC(=O)NCCc3ccc(Cl)cc3Cl)CC2)cc1	none
Cc1cccc(C(=O)NNS(=O)(=O)c2ccccc2[N+](=O)[O-])c1	M4 PAM 27.6
CCOC(=O)[C@@H]1[C@H]2COc3ccc(Br)cc3[C@H]2N2C(=O)N(c3ccc(F)cc3)C(=O)[C@@]12C	none
CC(C(=O)Nc1ccc2c(c1)OCCO2)c1ccc([N+](=O)[O-])cc1 (stereo unspecified)	M5 ag 32.3
CC(=O)OCC(=O)N1N=C(c2ccc3ccccc3c2)CC1c1ccccc1 (stereo unspecified)	none
CCC(=O)N1CCC1(C)C(=O)Nc1ccc(OC(F)F)cc1 (stereo unspecified)	none
CCOc1ccc(NC(=O)NNC(=O)COc2ccc3ccccc3c2)cc1	CHRM5 PAM 34.2
COc1cccc(CN2CC(C(=O)NCCc3nccs3)CCC2=O)c1 (stereo unspecified)	none
Cc1ccc(C(=O)N2CCN(c3ccc(N4CCOCC4)nn3)CC2)cc1C	M4 PAM 18
O=C(COC(=O)/C=C/c1ccc(Cl)cc1)Nc1ccc2c(c1)OCCO2	M4 PAM 34
COCCOc1ccc(C(F)(F)F)cc1NC(=O)c1ccccc1	none
O=C(COc1ccc(Cl)cc1)Nc1ncc([N+](=O)[O-])s1	CHRM5 antagonist 31
Clc1ccc(Sc2ccc(/C=N/n3cnnc3)o2)cc1	M4 PAM 24
Cc1nc(C(F)(F)F)ccc1C(=O)N1CCC1(C)C(=O)Nc1ccc2c(c1)OCO2 (stereo unspecified)	none
C#CC(CC)(CC)NC(=O)c1nn(-c2ccccc2Cl)c(C)cc1=O	none
Cc1cc(/C=C2\SC(=S)N(C)C2=O)c(C)n1-c1ccccc1O	M4 antag 27
Cn1c(SCC(=O)Nc2ccc3c(c2)CCC3)nnc1C1CC1	none
CCOC(=O)c1ccccc1NC(=O)CSc1nnnn1C	M4 PAM 19
O=C(COC(=O)/C=C/c1ccccc1)Nc1ccc2c(c1)OCCO2	M4 PAM 27
c1ccc(CNc2nc(NCCc3ccncc3)c3sccc3n2)cc1	M5 ag 95.8, CHRM4 agonist 154.7, M4 antag 100.2, CHRM5 antagonist 98.5
CCCCn1cnc2c(cnn2-c2ccc(F)cc2)c1=O	M4 antag 37
CCC1=C(OC(=O)N(CC)CC)N2C(=O)OC(=NCC3CC3)[C@]2(Cc2ccccc2)[C@H]2C1=CC[C@H]1C(=O)NC(=O)[C@H]12	none
COc1ccc(CCN2CCC(CN3C(=S)NC[C@@H]3CC(C)C)CC2)cc1OC	none
COc1cc(C(=O)NNC(=S)NC(=O)c2ccc(Cl)cc2)cc(OC)c1OC	M5 ag 33.1, CHRM4 agonist 43.8
COc1ccc(NCC(=O)Nc2c(C)cccc2C)cc1S(=O)(=O)N1CCOCC1	none
Cc1nc2sccn2c(=O)c1S(=O)(=O)N1CCN(c2ccccc2)CC1	M4 antag 61.4
COP(=O)(OC)C(Nc1ccc(C)cc1)c1ccc(Br)cc1 (stereo unspecified)	none
CCN(c1ccccc1)S(=O)(=O)c1ccc(C(=O)NC2CCN(Cc3ccccc3)CC2)cc1	M4 antag 46.5
O=C(NCc1ccc2c(c1)OCO2)Nc1ccc([N+](=O)[O-])cc1	CHRM5 antagonist 38
COc1ccc(NC(=O)C(Cl)=C(Cl)Cl)cn1	none
Cc1ccc(S(=O)(=O)n2c(N)nc3ccccc32)cc1	M4 antag 86, CHRM5 antagonist 76
O=C(c1cc(COc2ccc3ncccc3c2)on1)N1CCCC1	none
C/C(=N\NC(=O)CO/N=C(\C)c1cccs1)c1ccc(N)cc1	M4 antag 29
CC1CCN(S(=O)(=O)c2ccc(NC(=O)c3ccncc3)cc2)CC1	none
Cc1cnc(NC(=O)CSc2ncc(-c3ccccc3)n2Cc2ccco2)s1	M5 ag 26
O=C(NCCO)C(=O)Nc1cc2c3c(c1)CC(=O)N3CCC2	M4 PAM 14
O=C(NC1CCCC1)C(C1CC1)n1c(-c2ccnc3ccccc23)nc2ccccc21 (stereo unspecified)	none
Nc1ccc(OCc2ccccc2)cc1	none
CC1CCCCC1n1c(-c2cccnc2)n[nH]c1=S (stereo unspecified)	none
Cc1cc(C)cc(CC(=O)N2CCC2(C)C(=O)NS(=O)(=O)c2cc(C)ccc2F)c1 (stereo unspecified)	none
Cc1c(C(=O)NCCCn2ccnc2)oc2ccccc12	CHRM5 PAM 18
COc1ccc(-c2csc(N(CCCN(C)C)C(=O)c3ccc(Br)cc3)n2)cc1	M4 PAM 47
CCC(C)N(C(=O)COC(=O)CCc1c[nH]c2ccccc12)C1CCS(=O)(=O)C1 (stereo unspecified)	none
CCc1nc2ccc(C(=O)NCCN3CCCC3)cn2c1N(C)Cc1ccc(OC)cc1	M4 antag 56
O=C(CCc1nnc2n(CCc3ccccc3)c(=O)c3ccccc3n12)NCCCN1CCCCC1	M4 antag 37
COc1cccc(CN(C)C(=O)c2cccc(S(=O)(=O)NCc3ccccc3)c2)c1OC	none
CCc1noc(C)c1C(=O)OCC(=O)Nc1nc(-c2ccc(F)c(F)c2)cs1	none
CCOC(=O)C1CCCN(c2c(C(=O)c3ccccc3)cnc3ccc(OC)cc23)C1 (stereo unspecified)	M5 ag 32
